From ChEMBL document CHEMBL1255375, “Mutational events in cefotaximase extended-spectrum beta-lactamases of the CTX-M-1 cluster involved in ceftazidime resistance” (2008)
Values after ≈ are worked out from the molar mass of the structure shown.

What was measured:
[1] = tested on: Escherichia coli; experiment: Antimicrobial activity against beta lactamase CTX-M-10 producing Escherichia coli GB20 by broth microdilution method; format: functional
[2] = tested on: Escherichia coli; experiment: Antimicrobial activity against Escherichia coli GB20 harboring P167S mutation in beta lactamase CTX-M-10 by broth microdilution method; format: functional
[3] = tested on: Escherichia coli; experiment: Antimicrobial activity against Escherichia coli GB20 harboring D240G mutation in beta lactamase CTX-M-10 by broth microdilution method; format: functional
[4] = tested on: Escherichia coli; experiment: Antimicrobial activity against Escherichia coli GB20 harboring V27A, Q38R mutations in beta lactamase CTX-3 by broth microdilution method; format: functional
[5] = tested on: Escherichia coli; experiment: Antimicrobial activity against Escherichia coli GB20 harboring V27A, Q38R, P167S mutation in beta lactamase CTX-M-3 by broth microdilution method; format: functional
[6] = tested on: Escherichia coli; experiment: Antimicrobial activity against Escherichia coli GB20 harboring V27A, Q38R, A77V, P167S mutation in beta lactamase CTX-M-3 by broth microdilution method; format: functional
[7] = tested on: Escherichia coli; experiment: Antimicrobial activity against Escherichia coli GB20 harboring V27A, Q38R, A77V, N114D, A140S, D288N mutations in beta lactamase CTX-M-1 by broth microdilution method; format: functional
[8] = tested on: Escherichia coli; experiment: Antimicrobial activity against Escherichia coli GB20 harboring V27A, Q38R, A77V, N114D, A140S, P167S, D288N mutations in beta lactamase CTX-M-1 by broth microdilution method; format: functional
[9] = tested on: Escherichia coli; experiment: Antimicrobial activity against Escherichia coli GB20 harboring V27A, Q38R, A77V, N114D, A140S, P167T, D288N mutations in beta lactamase CTX-M-1 by broth microdilution method; format: functional
[10] = tested on: Escherichia coli; experiment: Antimicrobial activity against Escherichia coli MI1443 harboring V27A, Q38R, D240G mutations in beta lactamase CTX-M-15 by broth microdilution method; format: functional
[11] = tested on: Escherichia coli; experiment: Antimicrobial activity against Escherichia coli MI1443 harboring V27A, Q38R, A77V, N114D, A140S, D240G, D288N mutations in beta lactamase CTX-M-32 by broth microdilution method; format: functional
[12] = tested on: Escherichia coli; experiment: Antimicrobial activity against Escherichia coli MI1443 harboring A77V mutation in beta lactamase CTX-M-10 by E-test; format: functional
Summary of the method: (§1)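 MICs by E-test. Host is E. coli MI1443 carrying an artificial blaCTX-M derivative made by PCR and cloned into pBGS18- (EcoRI/PstI). Transformants were selected on kanamycin 50 µg/ml and the mutation was confirmed by sequencing. Agents tested: cefotaxime, ceftazidime, cefepime, cefuroxime and amoxicillin-clavulanate.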

[13] = tested on: Escherichia coli; experiment: Antimicrobial activity against Escherichia coli MI1443 harboring A77V and P167S mutations in beta lactamase CTX-M-10 by E-test; format: functional
Summary of the method: (§2)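 E-test MICs on E. coli MI1443 carrying artificial blaCTX-M derivatives. Each gene was cloned into pBGS18– at EcoRI/PstI, transformed into MI1443, selected with kanamycin 50 µg/ml, and sequenced to confirm the mutation. Agents: cefotaxime, ceftazidime, cefepime, cefuroxime, amoxicillin-clavulanate.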

[14] = tested on: Escherichia coli; experiment: Antimicrobial activity against Escherichia coli MI1443 harboring A77V and D240G mutations in beta lactamase CTX-M-10 by E-test; format: functional; summary of the method: as §2
[15] = tested on: Escherichia coli; experiment: Antimicrobial activity against Escherichia coli MI1443 harboring N106S mutation in beta lactamase CTX-M-10 by E-test; format: functional; summary of the method: as §2
[16] = tested on: Escherichia coli; experiment: Antimicrobial activity against Escherichia coli MI1443 harboring N106S and P167S mutations in beta lactamase CTX-M-10 by E-test; format: functional; summary of the method: as §2
[17] = tested on: Escherichia coli; experiment: Antimicrobial activity against Escherichia coli MI1443 harboring N106S and D240G mutations in beta lactamase CTX-M-10 by E-test; format: functional; summary of the method: as §2
[18] = tested on: Escherichia coli; experiment: Antimicrobial activity against Escherichia coli MI1443 harboring P167S and D240G mutations in beta lactamase CTX-M-10 by E-test; format: functional; summary of the method: as §1
[19] = tested on: Escherichia coli; experiment: Antimicrobial activity against Escherichia coli MI1443 harboring V27A and Q38R mutations in beta lactamase CTX-M-10 by E-test; format: functional; summary of the method: as §2
[20] = tested on: Escherichia coli; experiment: Antimicrobial activity against Escherichia coli MI1443 harboring V27A, Q38R, A77V mutations in beta lactamase CTX-M-3 by E-test; format: functional; summary of the method: as §1
[21] = tested on: Escherichia coli; experiment: Antimicrobial activity against Escherichia coli MI1443 harboring V27A, Q38R, A77V and D240G mutations in beta lactamase CTX-M-3 by E-test; format: functional; summary of the method: as §2
[22] = tested on: Escherichia coli; experiment: Antimicrobial activity against Escherichia coli MI1443 harboring V27A, Q38R, N106S mutations in beta lactamase CTX-M-3 by E-test; format: functional; summary of the method: as §1
[23] = tested on: Escherichia coli; experiment: Antimicrobial activity against Escherichia coli MI1443 harboring V27A, Q38R, N106S and P167S mutations in beta lactamase CTX-M-3 by E-test; format: functional; summary of the method: as §1
[24] = tested on: Escherichia coli; experiment: Antimicrobial activity against Escherichia coli MI1443 harboring V27A, Q38R, N106S and D240G mutations in beta lactamase CTX-M-3 by E-test; format: functional; summary of the method: as §2
[25] = tested on: Escherichia coli; experiment: Antimicrobial activity against Escherichia coli MI1443 harboring V27A, Q38R, P167S and D240G mutations in beta lactamase CTX-M-3 by E-test; format: functional; summary of the method: as §1
[26] = tested on: Escherichia coli; experiment: Antimicrobial activity against beta lactamase CTX-M-10 producing Escherichia coli MI1443 by broth microdilution

SMILES	MIC [1]	MIC [2]	MIC [3]	MIC [4]	MIC [5]	MIC [6]	MIC [7]	MIC [8]	MIC [9]	MIC [10]	MIC [11]	MIC [12]	MIC [13]	MIC [14]	MIC [15]	MIC [16]	MIC [17]	MIC [18]	MIC [19]	MIC [26]	other results
CO/N=C(\C(=O)N[C@@H]1C(=O)N2C(C(=O)[O-])=C(C[N+]3(C)CCCC3)CS[C@H]12)c1csc(N)n1 [CEFEPIME]	32 µg/mL (≈ 66.6 µM)	1 µg/mL (≈ 2.08 µM)	4 µg/mL (≈ 8.32 µM)	32 µg/mL (≈ 66.6 µM)	0.5 µg/mL (≈ 1.04 µM)	0.25 µg/mL (≈ 0.52 µM)	128 µg/mL (≈ 266 µM)	4 µg/mL (≈ 8.32 µM)	4 µg/mL (≈ 8.32 µM)	1 µg/mL (≈ 2.08 µM)	4 µg/mL (≈ 8.32 µM)	128 µg/mL (≈ 266 µM)	1 µg/mL (≈ 2.08 µM)	32 µg/mL (≈ 66.6 µM)	1 µg/mL (≈ 2.08 µM)	1 µg/mL (≈ 2.08 µM)	4 µg/mL (≈ 8.32 µM)	< 0.25 µg/mL	32 µg/mL (≈ 66.6 µM)	32 µg/mL (≈ 66.6 µM)	MIC [20]: 1.5 µg/mL (≈ 3.12 µM); MIC [21]: 4 µg/mL (≈ 8.32 µM); MIC [22]: 1.5 µg/mL (≈ 3.12 µM); MIC [23]: 1.5 µg/mL (≈ 3.12 µM); MIC [24]: 8 µg/mL (≈ 16.6 µM); MIC [25]: 0.5 µg/mL (≈ 1.04 µM)
CO/N=C(\C(=O)N[C@@H]1C(=O)N2C(C(=O)O)=C(COC(N)=O)CS[C@H]12)c1ccco1 [CEFUROXIME]	≥ 256 µg/mL	32 µg/mL (≈ 75.4 µM)	–	–	128 µg/mL (≈ 302 µM)	64 µg/mL (≈ 151 µM)	–	–	–	–	–	–	64 µg/mL (≈ 151 µM)	–	–	–	–	–	–	≥ 256 µg/mL	–
CC(C)(O/N=C(\C(=O)N[C@@H]1C(=O)N2C(C(=O)[O-])=C(C[n+]3ccccc3)CS[C@H]12)c1csc(N)n1)C(=O)O [CEFTAZIDIME]	1 µg/mL (≈ 1.83 µM)	32 µg/mL (≈ 58.5 µM)	16 µg/mL (≈ 29.3 µM)	1 µg/mL (≈ 1.83 µM)	32 µg/mL (≈ 58.5 µM)	32 µg/mL (≈ 58.5 µM)	4 µg/mL (≈ 7.32 µM)	256 µg/mL (≈ 468 µM)	256 µg/mL (≈ 468 µM)	2 µg/mL (≈ 3.66 µM)	2 µg/mL (≈ 3.66 µM)	8 µg/mL (≈ 14.6 µM)	64 µg/mL (≈ 117 µM)	8 µg/mL (≈ 14.6 µM)	0.5 µg/mL (≈ 0.915 µM)	16 µg/mL (≈ 29.3 µM)	2 µg/mL (≈ 3.66 µM)	4 µg/mL (≈ 7.32 µM)	1 µg/mL (≈ 1.83 µM)	1 µg/mL (≈ 1.83 µM)	MIC [20]: 1 µg/mL (≈ 1.83 µM); MIC [21]: 2 µg/mL (≈ 3.66 µM); MIC [22]: 0.5 µg/mL (≈ 0.915 µM); MIC [23]: 32 µg/mL (≈ 58.5 µM); MIC [24]: 2 µg/mL (≈ 3.66 µM); MIC [25]: 8 µg/mL (≈ 14.6 µM)
CO/N=C(\C(=O)N[C@@H]1C(=O)N2C(C(=O)O)=C(COC(C)=O)CS[C@H]12)c1csc(N)n1 [CEFOTAXIME]	256 µg/mL (≈ 562 µM)	1 µg/mL (≈ 2.2 µM)	≥ 256 µg/mL	256 µg/mL (≈ 562 µM)	1 µg/mL (≈ 2.2 µM)	4 µg/mL (≈ 8.78 µM)	≥ 256 µg/mL	16 µg/mL (≈ 35.1 µM)	16 µg/mL (≈ 35.1 µM)	128 µg/mL (≈ 281 µM)	256 µg/mL (≈ 562 µM)	≥ 256 µg/mL	4 µg/mL (≈ 8.78 µM)	≥ 256 µg/mL	2 µg/mL (≈ 4.39 µM)	2 µg/mL (≈ 4.39 µM)	64 µg/mL (≈ 141 µM)	4 µg/mL (≈ 8.78 µM)	256 µg/mL (≈ 562 µM)	256 µg/mL (≈ 562 µM)	MIC [20]: 128 µg/mL (≈ 281 µM); MIC [21]: ≥ 256 µg/mL; MIC [22]: 3 µg/mL (≈ 6.59 µM); MIC [23]: 3 µg/mL (≈ 6.59 µM); MIC [24]: ≥ 256 µg/mL; MIC [25]: 1.5 µg/mL (≈ 3.29 µM)
